In ChEMBL document CHEMBL5647689, “Functional role and therapeutic potential of the pim-1 kinase in colon carcinoma” (Neoplasia, 2013):
The source made the active and inactive calls. The calls are words filed in the database; no cut-off is given here.

Experiments:
HCT-116 [1] = experiment: Synergistic antitumor activity against human HCT-116 cells xenografted in athymic nude mouse assessed as tumor growth inhibition at 70 mg/kg, ip administered on day 3 to 4 measured after 14 days; assay type: functional; conditions: HCT-116, 336 h, time 14 day, read-out: TGI
HCT-116 [2] = experiment: Synergistic antitumor activity against PEI complexed siRNA-mediated Pim-1 knockout human HCT-116 cells xenografted in athymic nude mouse assessed as tumor growth inhibition at 70 mg/kg, ip administered on day 3 to 4 measured after 14 days; assay type: functional; conditions: HCT-116, 336 h, time 14 day, read-out: TGI
HCT-116 [3] = experiment: Synergistic antitumor activity against PEI complexed siRNA-mediated luciferase knockout human HCT-116 cells xenografted in athymic nude mouse assessed as tumor growth inhibition at 70 mg/kg, ip administered on day 3 to 4 measured after 14 days; assay type: functional; conditions: HCT-116, 336 h, time 14 day, read-out: TGI
[4] = Toxicity in athymic nude mouse xenografted with human HCT-116 cells assessed as change in body weight at 70 mg/kg, ip administered twice a week measured after 14 days; assay type: organism-based; conditions: in vivo, 336 h, time 14 day
[5] = Toxicity in athymic nude mouse xenografted with human HCT-116 cells assessed as change in body weight at 40 mg/kg, ip administered twice a week measured after 14 days; assay type: organism-based; conditions: in vivo, 336 h, time 14 day
[6] = Toxicity in athymic nude mouse xenografted with human HCT-116 cells assessed as behavioural changes in at 70 mg/kg, ip administered twice a week measured after 14 days; assay type: organism-based; conditions: in vivo, 336 h, time 14 day
[7] = Toxicity in athymic nude mouse xenografted with human HCT-116 cells assessed as behavioural changes in at 40 mg/kg, ip administered twice a week measured after 14 days; assay type: organism-based; conditions: in vivo, 336 h, time 14 day
HCT-116 [8] = experiment: Synergistic antitumor activity against PEI complexed siRNA treated human HCT-116 cells xenografted in athymic nude mouse assessed as tumor growth inhibition at 40 mg/kg, ip administered on day 3 to 4 measured after 14 days; assay type: functional; conditions: HCT-116, 336 h, time 14 day, read-out: TGI
HCT-116 [9] = experiment: Synergistic antitumor activity against PEI complexed siRNA-mediated Pim-1 knockout human HCT-116 cells xenografted in athymic nude mouse assessed as tumor growth inhibition at 40 mg/kg, ip administered on day 3 to 4 measured after 14 days; assay type: functional; conditions: HCT-116, 336 h, time 14 day, read-out: TGI
HCT-116 [10] = experiment: Antitumor activity against PEI complexed siRNA-mediated Pim-1 knockout human HCT-116 cells xenografted in athymic nude mouse assessed as increase in pim-1 levels in tumor at 40 to 70 mg/kg, ip administered on day 3 to 4 measured after 14 days by immunohistochemical staining based analysis; assay type: functional, organism-based; conditions: dose 40-70 mg/kg, time 14.0 day
In short: (§1)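 Nude mice (Foxn1nu, 6–8 weeks) carried s.c. HCT-116 flank tumours (1.5 x 10^6 cells) and were randomized at 40–50 mm3, n = 12 tumours/group. PEI F25-LMW-complexed siRNA (Pim-1 or control) was given at 10 µg i.p. every 2–3 days; 70 or 40 mg/kg in PBS was given i.p. every 3–4 days. Paraffin tumour sections were stained for Pim-1 and ranked 0–4.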

HCT-116 [11] = experiment: Antitumor activity against PEI complexed siRNA-mediated luciferase knockout human HCT-116 cells xenografted in athymic nude mouse assessed as increase in pim-1 levels in tumor at 40 to 70 mg/kg, ip administered on day 3 to 4 measured after 14 days by immunohistochemical staining based analysis; assay type: functional, organism-based; conditions: dose 40-70 mg/kg, time 14.0 day; in short: as §1
HCT-116 [12] = experiment: Antiproliferative activity against siRNA-mediated Pim-1 knockout human HCT-116 cells assessed as increase in pim-1 mRNA levels measured after 24 hrs by q-PCR analysis; assay type: functional, cell-based; conditions: dose 1-3 µM
In short: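 HCT-116 cells seeded at 3.5 x 10^5 per six-well well under standard conditions, then exposed 24 h at 37°C to 1 or 3 µM in IMDM/10% FCS. Total RNA was extracted by phenol/chloroform, and Pim-1 mRNA was measured by SYBR Green qPCR run in parallel with actin. Levels were expressed as 2^CP(target)/2^CP(actin).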

HCT-116 [13] = experiment: Induction of apoptosis in human HCT-116 cells assessed as fold increase in caspase 3/7 activity incubated for 72 hrs by Caspase-Glo 3/7 reagent based microplate reader analysis; assay type: functional
HCT-116 [14] = experiment: Induction of apoptosis in siRNA-mediated Pim-1 knockout human HCT-116 cells assessed as fold increase in caspase 3/7 activity incubated for 72 hrs by Caspase-Glo 3/7 reagent based microplate reader analysis; assay type: functional
In short: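 HCT-116 cells, 5 x 10^2 per well, transfected with 20 nM siPim-1 […], held 72 h at 37°C. Caspase substrate diluted 1:5 in serum-free medium added for 1 h at room temperature in the dark; luminescence read. Signal normalized to a parallel WST-1 assay on the same plate. Means ± SEM.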

[15] = Downregulation of miR-15b expression in human HCT-116 cells at 3 uM incubated for 24 hrs by […] analysis; assay type: functional
HCT-116 [16] = experiment: Induction of miR-15b mediated pim-1 expression in human HCT-116 cells assessed as increase in luciferase activity at 3 uM incubated for 72 hrs by luminometer analysis; assay type: functional, cell-based
In short: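 HCT-116 cells (3 x 10^4 per 24-well well) co-transfected via PEI F25-LMW with 125 ng pGL3 luciferase reporter carrying Pim-1 3′UTR, intact or miR-15b-seed-mutated. After 48 h, 1 or 3 µM in IMDM/10% FCS was added for 24 h at 37°C. Lysate was mixed with luciferase substrate and read on a luminometer.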

HCT-116 [17] = experiment: cells; conditions: Homo sapiens, HCT-116, 72 h
HCT-116 [18] = experiment: cells; conditions: Homo sapiens, HCT-116, 72 h; remark: listed apart in the source
HCT-116 [19] = experiment: Antiproliferative activity against siRNA-mediated Pim-1 knockout human HCT-116 cells assessed as reduction in cell viability measured after 72 hrs; assay type: functional, cell-based; conditions: dose 0.066-66 µM
In short: (§2)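 HCT-116 (1 x 10^3/well) or LS174T (3 x 10^3/well) cells were grown in IMDM/10% FCS at 37°C, 5% CO2. The medium was replaced with IMDM/10% FCS containing the inhibitor at the indicated concentrations, and cells were kept 72 h at 37°C. Inhibitor stock was 20 mg/ml in DMSO, diluted in PBS or medium.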

LS174T = experiment: Antiproliferative activity against siRNA-mediated Pim-1 knockout human LS174T cells assessed as reduction in cell viability measured after 72 hrs; assay type: functional, cell-based; conditions: dose 0.13-130 µM; in short: as §2
HCT-116 [20] = experiment: Induction of apoptosis in siRNA-mediated Pim-1 knockout human HCT-116 cells assessed as increase in caspase 3/7 activity at 0.7 uM incubated for 72 hrs by Caspase-Glo 3/7 reagent based microplate reader analysis; assay type: functional, cell-based
In short: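 HCT-116 cells (1 x 10^3/well) were exposed to the inhibitor in IMDM/10% FCS for 72 h at 37°C. Caspase-3/7 was read by Caspase-Glo 3/7: substrate diluted 1:5 in serum-free medium, 1 h at room temperature in the dark, then luminescence. A WST-1 assay run in parallel on the same plate normalized for cell density.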

HCT-116 [21] = experiment: Downregulation of pim-1 levels in human HCT-116 cells at 2 uM incubated for 24 hrs by Western blotting analysis; assay type: functional, cell-based
In short: (§3)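 HCT-116 lysates were made on ice in PBS with 1 mM EDTA, 1% NP-40, protease and phosphatase inhibitors, then sonicated and cleared by centrifugation. Protein was measured by DC assay. 40 µg ran on 10% SDS-PAGE and went onto PVDF (0.45 µm). Blocking used 5% milk/TBST; primary antibodies ran overnight at 4°C, then HRP secondaries for 1 h. Detection was ECL with densitometric quantitation of scanned bands.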

HCT-116 [22] = experiment: Downregulation of p-STAT3 levels at serine 727 residue in human HCT-116 cells at 2 uM incubated for 24 hrs by Western blotting analysis; assay type: functional, cell-based; in short: as §3
HCT-116 [23] = experiment: Downregulation of p-p21 levels in human HCT-116 cells at 2 uM incubated for 24 hrs by Western blotting analysis; assay type: functional, cell-based; in short: as §3
HCT-116 [24] = experiment: Downregulation of c-Myc levels in human HCT-116 cells at 2 uM incubated for 24 hrs by Western blotting analysis; assay type: functional, cell-based; in short: as §3
HCT-116 [25] = experiment: Downregulation of E-cadherin levels in human HCT-116 cells at 2 uM incubated for 24 hrs by Western blotting analysis; assay type: functional, cell-based; in short: as §3

SMILES: O=c1[nH]cc(F)c(=O)[nH]1 [FLUOROURACIL]
- inhibition in vivo at 70 mg/kg (HCT-116 [1]): ~40%
- inhibition in vivo at 70 mg/kg (HCT-116 [2]): ~30%
- inhibition in vivo at 70 mg/kg (HCT-116 [3]): ~30%
- Activity [4]: Toxic
- Activity [5]: Non-Toxic
- Activity [6]: Toxic
- Activity [7]: Non-Toxic
- inhibition in vivo at 40 mg/kg (HCT-116 [8]): ~20%
- inhibition in vivo at 40 mg/kg (HCT-116 [9]): ~60%
- Activity (HCT-116 [10]): Active
- Activity (HCT-116 [11]): Active
- Activity (HCT-116 [12]): Dose-Dependent Effect
- fold change (FC) (HCT-116 [13]): ~1.7
- fold change (FC) (HCT-116 [14]): 1.4
- Activity [15]: 40%
- Activity (HCT-116 [16]): Active
- IC50 (HCT-116 [17]): 10.1 µM
- IC50 (HCT-116 [18]): 3.2 µM

SMILES: Cn1c2c(c3ccc(Cl)c(Cl)c31)C(C#N)C1(CCNCC1)NC2=O (stereo unspecified)
- Activity (HCT-116 [19]): Dose-Dependent Effect
- Activity (LS174T): Dose-Dependent Effect
- Activity (HCT-116 [20]): Active
- Activity (HCT-116 [21]): Active
- Activity (HCT-116 [22]): Active
- Activity (HCT-116 [23]): Active
- Activity (HCT-116 [24]): Active
- Activity (HCT-116 [25]): Active
